Experimental data published in ChEMBL document CHEMBL2086243, “Spirocyclic nortriterpenoids with NGF-potentiating activity from the fruits of Leonurus heterophyllus” (J Nat Prod, 2012).
The source made the active and inactive calls. The calls are words filed in the database; no cut-off is given here.

Tests used:
[1] = test system: PC-12; assay: Potentiation of NGF-induced neurite outgrowth-promotion in rat PC12 cells assessed as increase in neurite length at 1 uM incubated for 4 days in presence of 0.5 ng/mL NGF (reference value: 21.1 micrometer); type: functional
[2] = test system: PC-12; assay: Potentiation of NGF-induced neurite outgrowth-promotion in rat PC12 cells assessed as increase in neurite length at 1 to 30 uM incubated for 4 days in presence of 0.5 ng/mL NGF (reference value: 21.1 micrometer); type: functional, cell-based
[3] = test system: PC-12; assay: Potentiation of NGF-induced neurite outgrowth-promotion in rat PC12 cells at 10 uM incubated for 4 days in presence of 0.5 ng/mL NGF; type: functional, cell-based
[4] = test system: PC-12; assay: Potentiation of NGF-induced neurite outgrowth-promotion in rat PC12 cells assessed as increase in neurite length at 10 uM incubated for 4 days in presence of 0.5 ng/mL NGF (reference value: 21.1 micrometer); type: functional
[5] = test system: PC-12; assay: Effect on cell morphology in rat PC12 cells at 1 to 10 uM incubated for 4 days in absence of NGF; type: functional, cell-based
Method in brief: (§1)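 PC12 cells seeded at 8 × 10^3 cells/cm2 in DMEM + 10% HS, 5% FBS, penicillin/streptomycin, 37 °C, 5% CO2, 24 h. Medium then switched to DMEM + 2% HS, 1% FBS and test samples added without NGF. After 4 days, cells fixed in 4% paraformaldehyde−PBS, stained with methylene blue, and morphology examined by phase-contrast microscopy. Triplicate wells.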

[6] = test system: PC-12; assay: Toxicity in NGF-stimulated rat PC12 cells at > 30 uM incubated for 4 days in presence of 0.5 ng/mL NGF; type: cell-based; settings: pc-12, 96 h
Method in brief: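 PC12 cells grown 24 h in DMEM + 10% HS/5% FBS, then exposed for 4 days to test samples with 0.5 ng/mL NGF in DMEM + 2% HS/1% FBS. After fixing in 4% paraformaldehyde−PBS and methylene blue staining, cells were examined under phase-contrast microscopy.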

[7] = test system: PC-12; assay: Potentiation of NGF-induced neurite outgrowth-promotion in rat PC12 cells at 1 uM incubated for 4 days in presence of 0.5 ng/mL NGF; type: functional, cell-based
[8] = test system: PC-12; assay: Effect on cell morphology in rat PC12 cells at 1 to 30 uM incubated for 4 days in absence of NGF; type: functional, cell-based; method in brief: as §1
[9] = test system: PC-12; assay: Potentiation of NGF-induced neurite outgrowth-promotion in rat PC12 cells assessed as increase in neurite length at 30 uM incubated for 4 days in presence of 0.5 ng/mL NGF (reference value: 21.1 micrometer); type: functional
[10] = test system: PC-12; assay: Potentiation of NGF-induced neurite outgrowth-promotion in rat PC12 cells at 1 to 30 uM incubated for 4 days in presence of 0.5 ng/mL NGF; type: functional, cell-based

Compound | Activity [1] [um] | Activity [2] | Activity [3] | Activity [4] [um] | Activity [5] | Activity [6] | Activity [7] | Activity [8] | Activity [9] [um] | Activity [10]
CC1(C)CC[C@]2(CC[C@]3(C)C(=CC[C@@H]4[C@@]5(C)C[C@@H](O)[C@H](O)[C@@](C)(CO)[C@@H]5CC[C@]43C)[C@H]2O)C1 | 22.9 | Dose-dependent effect | Active | 33.1 | inactive | Toxic | Active | – | – | –
CC1(C)CC[C@]2(CC[C@]3(C)C(=CC[C@@H]4[C@@]5(C)C[C@@H](O)[C@H](OC(=O)/C=C/c6ccc(O)cc6)[C@@](C)(CO)[C@@H]5CC[C@]43C)[C@H]2O)C1 (relative stereo) | 27.6 | Dose-dependent effect | – | 33.5 | – | – | – | inactive | 41.9 | Dose-dependent effect
CC1(C)CC[C@]2(CC[C@]3(C)C(=CC[C@@H]4[C@@]5(C)C[C@@H](O)[C@H](OC(=O)/C=C\c6ccc(O)cc6)[C@@](C)(CO)[C@@H]5CC[C@]43C)[C@H]2O)C1 (relative stereo) | 27.6 | Dose-dependent effect | – | 33.5 | – | – | – | inactive | 41.9 | Dose-dependent effect
COc1cc(/C=C/C(=O)O[C@H]2[C@H](O)C[C@@]3(C)[C@@H](CC[C@]4(C)[C@@H]3CC=C3[C@@H](O)[C@@]5(CCC(C)(C)C5)CC[C@]34C)[C@]2(C)CO)ccc1O (relative stereo) | 32.1 | Dose-dependent effect | – | 42 | – | – | – | inactive | 55.1 | Dose-dependent effect
COc1cc(/C=C\C(=O)O[C@H]2[C@H](O)C[C@@]3(C)[C@@H](CC[C@]4(C)[C@@H]3CC=C3[C@@H](O)[C@@]5(CCC(C)(C)C5)CC[C@]34C)[C@]2(C)CO)ccc1O (relative stereo) | 32.1 | Dose-dependent effect | – | 42 | – | – | – | inactive | 55.1 | Dose-dependent effect
